Reference: ChEMBL document CHEMBL1139401, “5-(4-Chlorophenyl)-5,6-dihydro-1,3-oxazepin-7(4H)-one derivatives as lipophilic cyclic analogues of baclofen: design, synthesis, and neuropharmacological evaluation” (2008)

Key:
Format in all cases: functional
Conditions in all cases: route intraperitoneal
Mus musculus [1] = assay: Decrease in cognitive impairment in albino mouse assessed as retention latency at 3 mg/kg, ip after 30 mins by passive avoidance reflex test
In short: (§1)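 Passive avoidance in male albino mice (20–25 g), five per group, housed singly from the day before training. Drug in DMSO was given ip 30, 45, 60 or 90 min before the training trial. Mice were put in the light side of a two-compartment apparatus and the door to the dark side was opened. The retention test next day used the shock generator off. Latency reported as mean ± SEM.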

Mus musculus [2] = assay: Decrease in cognitive impairment in albino mouse assessed as retention latency at 3 mg/kg, ip after 90 mins by passive avoidance reflex test; in short: as §1
Mus musculus [3] = assay: Analgesic activity in albino mouse assessed as retention latency at 3 mg/kg, ip after 60 mins by hot plate test
In short: (§2)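 Male albino mice (20–25 g), five per group, given drug in DMSO ip; vehicle controls got DMSO alone. Mice were placed in a glass cylinder on a 54 °C metal plate. Latency to hind-paw lick or jump was recorded, with a 30 s cut-off. Testing was 30, 45, 60 and 90 min post-injection. Values are mean ± SEM.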

Mus musculus [4] = assay: Neuropharmacological effect in albino mouse assessed as endurance time at 3 mg/kg, ip after 45 mins by rotarod test
In short: (§3)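 For the rotarod, the cylinder was 6 cm diameter, 30 cm high and turned at 12 rpm. Male albino mice were trained the day before to stay on for 300 s, and those not reaching this were excluded. Endurance time (max 300 s) was measured 30, 45, 60 and 90 min after ip drug in DMSO or vehicle. Five mice per group; mean ± SEM.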

Mus musculus [5] = assay: Neuropharmacological effect in albino mouse assessed as duration of loss of righting reflex at 3 mg/kg, ip
In short: (§4)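 Male albino mice (20–25 g), five per group, injected ip (drug in DMSO). Loss of righting reflex was inability to right within 30 s, after which mice were laid supine in a 90° trough. Return was righting twice within 1 min. Onset was recorded, and duration was the time from loss to return. Values are mean ± SEM.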

Mus musculus [6] = assay: Neuropharmacological effect in albino mouse assessed as endurance time at 3 mg/kg, ip after 30 mins by rotarod test; in short: as §3
Mus musculus [7] = assay: Neuropharmacological effect in albino mouse assessed as onset of loss of righting reflex at 3 mg/kg, ip; in short: as §4
Mus musculus [8] = assay: Neuropharmacological effect in albino mouse assessed as spontaneous locomotor activity at 3 mg/kg, ip after 90 mins
In short: (§5)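 Male albino mice (20–25 g), five per group, got ip drug in DMSO or DMSO vehicle and went back to their home cages. After 30, 45, 60 or 90 min each was placed alone in a Plexiglas box and spontaneous locomotor activity was recorded. Tests were run in the morning. Values are mean ± SEM.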

Mus musculus [9] = assay: Neuropharmacological effect in albino mouse assessed as spontaneous locomotor activity at 3 mg/kg, ip after 45 mins; in short: as §5
Mus musculus [10] = assay: Analgesic activity in albino mouse assessed as retention latency at 3 mg/kg, ip after 90 mins by hot plate test; in short: as §2
Mus musculus [11] = assay: Muscle relaxant activity in albino mouse at 3 mg/kg, ip after 60 mins by traction test; parameters: scale not given: the % may be the effect or the level left
In short: (§6)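 Traction test in male albino mice (20–25 g), five per group, given drug ip in DMSO. Success required touching the wire with at least one hind paw within 5 s; otherwise scored as failure. Mice were tested 30, 45, 60 and 90 min after dosing, immediately before the rotarod. Results are % successful, mean ± SEM.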

Mus musculus [12] = assay: Analgesic activity in albino mouse assessed as retention latency at 3 mg/kg, ip after 30 mins by hot plate test; in short: as §2
Mus musculus [13] = assay: Neuropharmacological effect in albino mouse assessed as endurance time at 3 mg/kg, ip after 90 mins by rotarod test; in short: as §3
Mus musculus [14] = assay: Muscle relaxant activity in albino mouse at 3 mg/kg, ip after 30 mins by traction test; parameters: scale not given: the % may be the effect or the level left; in short: as §6
Mus musculus [15] = assay: Muscle relaxant activity in albino mouse at 3 mg/kg, ip after 90 mins by traction test; parameters: scale not given: the % may be the effect or the level left; in short: as §6
Mus musculus [16] = assay: Neuropharmacological effect in albino mouse assessed as spontaneous locomotor activity at 3 mg/kg, ip after 30 mins; in short: as §5
Mus musculus [17] = assay: Analgesic activity in albino mouse assessed as retention latency at 3 mg/kg, ip after 45 mins by hot plate test; in short: as §2
Mus musculus [18] = assay: Neuropharmacological effect in albino mouse assessed as endurance time at 3 mg/kg, ip after 60 mins by rotarod test; in short: as §3
Mus musculus [19] = assay: Decrease in cognitive impairment in albino mouse assessed as retention latency at 3 mg/kg, ip after 45 mins by passive avoidance reflex test; in short: as §1
Mus musculus [20] = assay: Neuropharmacological effect in albino mouse assessed as spontaneous locomotor activity at 3 mg/kg, ip after 60 mins; in short: as §5
Mus musculus [21] = assay: Muscle relaxant activity in albino mouse at 3 mg/kg, ip after 45 mins by traction test; parameters: scale not given: the % may be the effect or the level left; in short: as §6
Mus musculus [22] = assay: Decrease in cognitive impairment in albino mouse assessed as retention latency at 3 mg/kg, ip after 60 mins by passive avoidance reflex test; in short: as §1

SMILES | Activity (Mus musculus [1]) | Activity (Mus musculus [2]) | Activity (Mus musculus [3]) | Activity (Mus musculus [4]) | Activity (Mus musculus [6]) | Activity (Mus musculus [8]) | Activity (Mus musculus [9]) | Activity (Mus musculus [10]) | Activity (Mus musculus [11]) | Activity (Mus musculus [12]) | Activity (Mus musculus [13]) | Activity (Mus musculus [14]) | Activity (Mus musculus [15]) | Activity (Mus musculus [16]) | Activity (Mus musculus [17]) | Activity (Mus musculus [18]) | Activity (Mus musculus [19]) | Activity (Mus musculus [20]) | Activity (Mus musculus [21]) | Activity (Mus musculus [22]) | further results
CCCCCCCCCCCC1=NCC(c2ccc(Cl)cc2)CC(=O)O1 (configuration not stated) | 152.34 s | 72.45 s | 18.56 s | 188 s | 232 s | 15.66 m | 16.21 m | 24.43 s | 40% | 7.82 s | 145 s | 45% | 40% | 20.12 m | 13.21 s | 178 s | 114.73 s | 14.11 m | 43% | 88.14 s | Activity (Mus musculus [5]): 60.25 min; Activity (Mus musculus [7]): 38.23 min
CCCCCCCCCCC1=NCC(c2ccc(Cl)cc2)CC(=O)O1 (configuration not stated) | 163.53 s | 164.56 s | 9.23 s | 300 s | 300 s | 40.13 m | 43.46 m | 9.33 s | 100% | 8.12 s | 300 s | 100% | 100% | 45.24 m | 8.22 s | 300 s | 163.23 s | 42.79 m | 100% | 160.43 s | 
CCCCCCCC1=NCC(c2ccc(Cl)cc2)CC(=O)O1 (configuration not stated) | 163.23 s | 164.56 s | 9.23 s | 300 s | 300 s | 40.13 m | 43.46 m | 9.33 s | 100% | 8.12 s | 300 s | 100% | 100% | 45.24 m | 8.22 s | 300 s | 163.23 s | 42.79 m | 100% | 160.43 s | 
CC1=NCC(c2ccc(Cl)cc2)CC(=O)O1 (configuration not stated) | 163.23 s | 164.56 s | 9.22 s | 300 s | 300 s | 40.13 m | 43.46 m | 9.33 s | 100% | 8.12 s | 300 s | 100% | 100% | 45.24 m | 8.22 s | 300 s | 163.23 s | 42.79 m | 100% | 160.43 s | 
CCCCCCCC/C=C/CCCCCCCC1=NCC(c2ccc(Cl)cc2)CC(=O)O1 (configuration not stated) | 146.23 s | 68.44 s | 23.61 s | 175 s | 198 s | 9.25 m | 9.33 m | 28.43 s | 33% | 9.34 s | 128 s | 35% | 31% | 11.45 m | 15.77 s | 155 s | 110.36 s | 10.61 m | 35% | 75.44 s | Activity (Mus musculus [5]): 93.37 min; Activity (Mus musculus [7]): 38.65 min
NCC(CC(=O)O)c1ccc(Cl)cc1 (configuration not stated) [BACLOFEN] | 125.34 s | 128.56 s | 14.36 s | 225 s | 214 s | 35.64 m | 28.48 m | 14.22 s | 53% | 13.42 s | 254 s | 50% | 53% | 30.21 m | 15.35 s | 234 s | 121.46 s | 30.76 m | 52% | 121.44 s | Activity (Mus musculus [5]): 35.23 min; Activity (Mus musculus [7]): 20.24 min
CCCCCCCCCCCCCC1=NCC(c2ccc(Cl)cc2)CC(=O)O1 (configuration not stated) | 147.24 s | 67.56 s | 18.45 s | 174 s | 219 s | 13.11 m | 13.73 m | 26.13 s | 35% | 8.33 s | 133 s | 40% | 35% | 15.24 m | 15.32 s | 169 s | 109.34 s | 14.76 m | 40% | 82.36 s | Activity (Mus musculus [5]): 75.93 min; Activity (Mus musculus [7]): 32.16 min
O=C1CC(c2ccc(Cl)cc2)CN=C(Cc2ccccc2)O1 (configuration not stated) | 125.64 s | 65.34 s | 25.63 s | 185 s | 234 s | 0 m | 0 m | 28.73 s | 25% | 9.53 s | 0 s | 27% | 22% | 0 m | 15.38 s | 0 s | 106.56 s | 0 m | 25% | 70.34 s | Activity (Mus musculus [5]): 112.36 min; Activity (Mus musculus [7]): 42.12 min
C=CCCCCCCCCC1=NCC(c2ccc(Cl)cc2)CC(=O)O1 (configuration not stated) | 148.82 s | 95.45 s | 19.73 s | 198 s | 222 s | 18.56 m | 20.56 m | 21.42 s | 50% | 8.32 s | 155 s | 55% | 53% | 25.36 m | 14.34 s | 185 s | 118.32 s | 19.43 m | 50% | 95.35 s | Activity (Mus musculus [5]): 55.33 min; Activity (Mus musculus [7]): 36.63 min
CCCCCCCCC1=NCC(c2ccc(Cl)cc2)CC(=O)O1 (configuration not stated) | 163.33 s | 164.56 s | 9.23 s | 300 s | 300 s | 40.13 m | 43.46 m | 9.33 s | 100% | 8.12 s | 300 s | 100% | 100% | 45.24 m | 8.22 s | 300 s | 163.23 s | 42.79 m | 100% | 160.43 s | 
